According to ChEMBL document CHEMBL4152290, “1H-Benzo[d]imidazoles and 3,4-dihydroquinazolin-4-ones: Design, synthesis and antitubercular activity” (Eur J Med Chem, 2018):
Converted amounts (≈) assume the structure as drawn.

Key:
[1] = Selectivity index, ratio of cytotoxic concentration for African green monkey Vero cells by MTT assay to MIC for Mycobacterium tuberculosis H37Rv ATCC 27294; format: toxicity; conditions: read-out: Selectivity Index
[2] = Selectivity index, ratio of cytotoxic concentration for human HepG2 cells by neutral red uptake assay to MIC for Mycobacterium tuberculosis H37Rv ATCC 27294; format: toxicity; conditions: read-out: Selectivity Index
[3] = Stability of the compound in PBS containing 10% DMSO at 25 degC measured after 9 hrs by HPLC analysis; format: physicochemical; conditions: buffer
[4] = Stability of the compound in PBS containing 10% DMSO at 37 degC measured after 9 hrs by HPLC analysis; format: physicochemical; conditions: PBS containing 10% DMSO; read-out: Stability
Danio rerio [5] = species: Danio rerio; assay: Cardiotoxicity in Zebrafish AB embryos assessed as heart beat rate at 20 uM measured at 2 days post fertilization by stereomicroscopic method (reference value: 128.7 to 146.3 bpm); format: organism-based; conditions: in vivo, 48 h
[6] = Stability of the compound in PBS containing 10% DMSO at 37 degC measured after 12 hrs by HPLC analysis; format: physicochemical; conditions: read-out: Stability
[7] = Selectivity index, ratio of cytotoxic concentration for human HaCaT cells by MTT assay to MIC for Mycobacterium tuberculosis H37Rv ATCC 27294; format: toxicity; conditions: read-out: Selectivity Index
[8] = Cytotoxicity against African green monkey Vero assessed as cell viability at 10 ug/ml after 72 hrs by neutral red uptake assay (reference value: 100%); format: cell-based; conditions: chlorocebus sabaeus, Vero cells; read-out: Activity
Summary of the method: (§1)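 Seeding was 2×10^3/well for HepG2 and HaCat and 1×10^3/well for Vero. After 24 h, cells received 10 µg/mL final (2% DMSO) for 72 h at 37 °C, 5% CO2. They were washed with PBS, given neutral red 25 µg/mL in serum-free medium for 3 h, washed, and extracted 30 min with acetic acid/EtOH/water 1:50:49. A540 was read. Viability is relative to 2% DMSO controls; mean ± SEM, three experiments in triplicate.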

[9] = Stability of the compound in PBS containing 10% DMSO at 25 degC measured immediately by HPLC analysis; format: physicochemical; conditions: read-out: Stability
[10] = Cytotoxicity against human HaCaT cells assessed as cell viability at 10 ug/ml after 72 hrs by MTT assay (reference value: 100%); format: cell-based; conditions: read-out: Activity
Summary of the method: (§2)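 Cells were grown in DMEM with 10% heat-inactivated FBS and penicillin-streptomycin, seeded at 2×10^3/well (HepG2, HaCat) or 1×10^3/well (Vero), then left 24 h. Compound was applied at 10 µg/mL final (2% DMSO) for 72 h at 37 °C, 5% CO2. MTT 1 mg/mL was added for 3 h, formazan dissolved in DMSO, and A595 read. Viability is expressed relative to 2% DMSO wells; mean ± SEM, triplicates, three independent experiments.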

Danio rerio [11] = species: Danio rerio; assay: Cardiotoxicity in Zebrafish AB embryos assessed as heart beat rate at 20 uM measured at 5 days post fertilization by stereomicroscopic method (reference value: 148.1 to 158.2 bpm); format: organism-based; conditions: in vivo, 120 h
[12] = Selectivity index, ratio of cytotoxic concentration for African green monkey Vero cells by neutral red uptake assay to MIC for Mycobacterium tuberculosis H37Rv ATCC 27294; format: toxicity; conditions: read-out: Selectivity Index
[13] = Stability of the compound in PBS containing 10% DMSO at 37 degC measured immediately by HPLC analysis; format: physicochemical; conditions: read-out: Stability
Danio rerio [14] = species: Danio rerio; assay: Toxicity in Zebrafish AB embryos assessed as morphological alteration by measuring effect on surface area of eyes at 3 to 20 uM measured at 2 to 5 days post fertilization by stereomicroscopic method; format: organism-based; conditions: in vivo
Summary of the method: (§3)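 AB embryos are treated from 2 hpf to 5 dpf at 3.0, 15.0 and 20.0 µM in fish water with 1% DMSO, at 28 °C. Controls are fish water and 1% DMSO. Larvae are photographed under a stereomicroscope (3×) at 2 and 5 dpf, n = 30. Body length (µm), ocular distance (µm) and eye surface area (µm²) are measured from the images.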

[15] = Stability of the compound in PBS containing 10% DMSO at 37 degC measured after 3 hrs by HPLC analysis; format: physicochemical; conditions: read-out: Stability
Danio rerio [16] = species: Danio rerio; assay: Induction of neurological impairment in Zebrafish AB embryos assessed as alteration in locomotor activity by measuring swimming activity at 3 to 20 uM measured at 5 days post fertilization; format: organism-based; conditions: in vivo, 120 h
Summary of the method: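 Larvae were exposed from 2 hpf in fish water with 1% DMSO. At 5 dpf each larva was placed singly in a well of water or treatment solution. After 1 min acclimation, it was video-tracked for 5 min at 15 positions/s, and distance travelled was scored.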

[17] = tested on: Mycobacterium tuberculosis; assay: Antitubercular activity against Mycobacterium tuberculosis H37Rv ATCC 27294 after 7 days by resazurin dye based assay; format: functional; conditions: H37Rv ATCC 27294, 168 h
Summary of the method: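 Resazurin microtiter MIC in 7H9 with 10% ADC. Two-fold dilutions from 1 mg/mL DMSO stocks span 25.0–0.05, 10.0–0.02 or 0.02–0.0004 µg/mL, with 2.5% DMSO final. Inoculum is bead-declumped culture grown in 7H9/10% OADC/0.05% Tween 80, diluted to OD600 0.006. Plates run 7 days at 37 °C, then 0.01% resazurin for 48 h. MIC is the lowest concentration preventing the blue-to-pink change. Three independent tests.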

Danio rerio [18] = species: Danio rerio; assay: Toxicity in Zebrafish AB embryos assessed as morphological alteration by measuring effect on ocular distance at 3 to 20 uM measured at 2 to 5 days post fertilization by stereomicroscopic method; format: organism-based; conditions: in vivo; summary of the method: as §3
Danio rerio [19] = species: Danio rerio; assay: Cardiotoxicity in Zebrafish AB embryos assessed as heart beat rate at 15 uM measured at 5 days post fertilization by stereomicroscopic method (reference value: 148.1 to 158.2 bpm); format: organism-based; conditions: in vivo, 120 h
[20] = Cytotoxicity against African green monkey Vero assessed as cell viability at 10 ug/ml after 72 hrs by MTT assay (reference value: 100%); format: cell-based; conditions: chlorocebus sabaeus, Vero cells; read-out: Activity; summary of the method: as §2
[21] = Stability of the compound in PBS containing 10% DMSO at 37 degC measured after 6 hrs by HPLC analysis; format: physicochemical; conditions: read-out: Stability
Danio rerio [22] = species: Danio rerio; assay: Cardiotoxicity in Zebrafish AB embryos assessed as heart beat rate at 3 uM measured at 2 days post fertilization by stereomicroscopic method (reference value: 128.7 to 146.3 bpm); format: organism-based; conditions: in vivo, 48 h
[23] = Cytotoxicity against human HepG2 cells assessed as cell viability at 10 ug/ml after 72 hrs by neutral red uptake assay (reference value: 100%); format: cell-based; conditions: read-out: Activity; summary of the method: as §1
Danio rerio [24] = species: Danio rerio; assay: Cardiotoxicity in Zebrafish AB embryos assessed as heart beat rate at 3 uM measured at 5 days post fertilization by stereomicroscopic method (reference value: 148.1 to 158.2 bpm); format: organism-based; conditions: in vivo, 120 h
Danio rerio [25] = species: Danio rerio; assay: Cardiotoxicity in Zebrafish AB embryos assessed as heart beat rate at 15 uM measured at 2 days post fertilization by stereomicroscopic method (reference value: 128.7 to 146.3 bpm); format: organism-based; conditions: in vivo, 48 h
[26] = Selectivity index, ratio of cytotoxic concentration for human HepG2 cells by MTT assay to MIC for Mycobacterium tuberculosis H37Rv ATCC 27294; format: toxicity; conditions: read-out: Selectivity Index
Danio rerio [27] = species: Danio rerio; assay: Toxicity in Zebrafish AB embryos assessed as morphological alteration by measuring effect on body length of larvae at 3 to 20 uM measured at 2 to 5 days post fertilization by stereomicroscopic method; format: organism-based; conditions: in vivo; summary of the method: as §3
[28] = Stability of the compound in PBS containing 10% DMSO at 25 degC measured after 6 hrs by HPLC analysis; format: physicochemical; conditions: buffer

| SMILES | selectivity ratio [1] | selectivity ratio [2] | Stability [3] [%] | remaining at 9 h [4] [%] | Activity (Danio rerio [5]) [bpm] | remaining at 12 h [6] [%] | selectivity ratio [7] | viability at 72 h, 10 ug/ml [8] [%] | remaining at 0 h [9] [%] | viability at 72 h, 10 ug/ml [10] [%] | Activity (Danio rerio [11]) [bpm] | selectivity ratio [12] | remaining at 0 h [13] [%] | Activity (Danio rerio [14]) | remaining at 3 h [15] [%] | Activity (Danio rerio [16]) | MIC [17] [µM] | Activity (Danio rerio [18]) | Activity (Danio rerio [19]) [bpm] | viability at 72 h, 10 ug/ml [20] [%] | also measured |
| --- | --- | --- | --- | --- | --- | --- | --- | --- | --- | --- | --- | --- | --- | --- | --- | --- | --- | --- | --- | --- | --- |
| CC1CCCC(NC(=O)CSc2nc3ccccc3c(=O)[nH]2)C1 (stereo not drawn) | ≤ 32 | ≤ 32 | 100 | 97 | 152.2 | 100 | ≤ 32 | 95 | 100 | 94 | 160.9 | ≤ 32 | 100 | Non-Toxic | 96 | Non-Toxic | 0.24 (≈ 0.0795 µg/mL) | Non-Toxic | 157.4 | 89 | remaining at 6 h [21]: 101%; Activity (Danio rerio [22]): 151.2 bpm; viability at 72 h, 10 ug/ml [23]: 95%; Activity (Danio rerio [24]): 157.2 bpm; Activity (Danio rerio [25]): 151.7 bpm; selectivity ratio [26]: ≤ 32; Activity (Danio rerio [27]): Non-Toxic; Stability [28]: 102% |
| O=C(CSc1nc2ccccc2c(=O)[nH]1)NCC1CCCCC1 | ≤ 32 | ≤ 32 | 116 | 112 | 152.6 | 111 | ≤ 32 | 97 | 100 | 98 | 152.5 | ≤ 32 | 100 | Non-Toxic | 106 | Non-Toxic | 0.94 (≈ 0.312 µg/mL) | Non-Toxic | 158.9 | 89 | remaining at 6 h [21]: 109%; Activity (Danio rerio [22]): 140.7 bpm; viability at 72 h, 10 ug/ml [23]: 97%; Activity (Danio rerio [24]): 157.8 bpm; Activity (Danio rerio [25]): 143.2 bpm; selectivity ratio [26]: ≤ 32; Activity (Danio rerio [27]): Non-Toxic; Stability [28]: 115% |
| C[C@H]1CC[C@H](NC(=O)CSc2nc3ccccc3c(=O)[nH]2)CC1 | ≤ 32 | ≤ 32 | 64 | 77 | 150.2 | 70 | ≤ 32 | 93 | 100 | 97 | 153.8 | ≤ 32 | 100 | Non-Toxic | 83 | Non-Toxic | 0.24 (≈ 0.0795 µg/mL) | Non-Toxic | 157.4 | 88 | remaining at 6 h [21]: 87%; Activity (Danio rerio [22]): 135.5 bpm; viability at 72 h, 10 ug/ml [23]: 97%; Activity (Danio rerio [24]): 149.2 bpm; Activity (Danio rerio [25]): 134 bpm; selectivity ratio [26]: ≤ 32; Stability [28]: 67% |
